Data reported in ChEMBL document CHEMBL4312005, “Optimization of pyrrolizine-based Schiff bases with 4-thiazolidinone motif: Design, synthesis and investigation of cytotoxicity and anti-inflammatory potency” (Eur J Med Chem, 2020).
pIC50: −log10 of the molar value. One block for each compound: values may come before it.

What was measured:
MCF7 [1] = experiment: Antiproliferative activity against human MCF7 cells assessed as reduction in cell growth incubated for 72 hrs by MTT assay; type: functional, cell-based; settings: MCF7, 72 h
How it was run: (§1)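 MTT assay on MCF-7, A2780, HT29 and normal MRC5 fibroblast lines (ATCC) grown in DMEM with 10% FBS. Cells exposed to compounds for 72 h, then reduced MTT read at 570 nm.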

A2780 = experiment: Antiproliferative activity against human A2780 cells assessed as reduction in cell growth incubated for 72 hrs by MTT assay; type: functional, cell-based; settings: A2780, 72 h; how it was run: as §1
HT-29 = experiment: Antiproliferative activity against human HT-29 cells assessed as reduction in cell growth incubated for 72 hrs by MTT assay; type: functional, cell-based; settings: HT-29, 72 h; how it was run: as §1
MRC5 = experiment: Cytotoxicity against human MRC5 cells assessed as reduction in cell growth incubated for 72 hrs by MTT assay; type: cell-based; settings: MRC5, 72 h; how it was run: as §1
[2] = Selectivity index, ratio of IC50 for cytotoxicity against human MRC5 cells to IC50 for antiproliferative activity against human MCF7 cells; settings: MRC5 cells versus MCF7 cells
[3] = Selectivity index, ratio of IC50 for cytotoxicity against human MRC5 cells to IC50 for antiproliferative activity against human A2780 cells; settings: MRC5 cells versus A2780 cells
[4] = target: Prostaglandin G/H synthase 1 (Homo sapiens, UniProt P23219); experiment: Inhibition of human COX1 using arachidonic acid as substrate incubated for 2 mins by ELISA method
Chain of Prostaglandin G/H synthase 1 (P23219 whole entry): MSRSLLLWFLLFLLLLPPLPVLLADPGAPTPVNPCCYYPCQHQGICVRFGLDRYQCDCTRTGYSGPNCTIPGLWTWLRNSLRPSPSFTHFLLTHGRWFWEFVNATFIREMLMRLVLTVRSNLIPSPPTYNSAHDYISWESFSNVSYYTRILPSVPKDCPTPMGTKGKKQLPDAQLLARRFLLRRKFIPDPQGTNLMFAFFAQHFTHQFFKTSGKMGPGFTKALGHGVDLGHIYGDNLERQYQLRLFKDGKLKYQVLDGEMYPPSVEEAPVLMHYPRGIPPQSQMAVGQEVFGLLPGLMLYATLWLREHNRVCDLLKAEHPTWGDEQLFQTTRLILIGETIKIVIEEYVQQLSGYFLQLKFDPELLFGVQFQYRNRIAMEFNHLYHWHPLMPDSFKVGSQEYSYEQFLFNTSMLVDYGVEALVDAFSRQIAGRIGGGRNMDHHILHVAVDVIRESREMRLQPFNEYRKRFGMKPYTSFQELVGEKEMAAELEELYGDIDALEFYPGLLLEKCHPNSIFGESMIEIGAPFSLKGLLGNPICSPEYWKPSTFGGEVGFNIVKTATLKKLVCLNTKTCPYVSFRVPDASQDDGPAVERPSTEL

Rattus norvegicus [5] = experiment: Antiinflammatory activity against albino rats assessed as inhibition of carrageenan-induced paw edema at 0.5 mmol, po measured after 2 hrs relative to control; type: functional
How it was run: (§2)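 Carrageenan rat paw edema (Winter method) in male and female adult albino rats (100-140 g). […] Swelling inhibition expressed as % of control at 2-4 h after carrageenan injection.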

Rattus norvegicus [6] = experiment: Antiinflammatory activity against albino rats assessed as inhibition of carrageenan-induced paw edema at 0.5 mmol, po measured after 4 hrs relative to control; type: functional; how it was run: as §2
MCF7 [7] = experiment: Antiproliferative activity against human MCF7 cells assessed as cell viability at 5 uM incubated for 48 hrs by MTT assay (reference value: 100 %); type: functional; settings: MCF7, 48 h, read-out: Activity
How it was run: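 Preliminary single-dose screen by MTT assay. MCF-7 cells grown in DMEM/10% FBS were exposed to 5 μM compound for 48 h, and growth% was determined. Values are mean ± S.D., n = 6.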

[8] = Selectivity index, ratio of IC50 for cytotoxicity against human MRC5 cells to IC50 for antiproliferative activity against human HT-29 cells; settings: MRC5 cells versus HT-29 cells
MCF7 [9] = experiment: Cell cycle arrest in human MCF7 cells assessed as subG1 accumulation at 1 uM incubated for 24 hrs by propidium iodide based flow cytometry (reference value: 0.6 to 3 %); type: functional
MCF7 [10] = experiment: Cell cycle arrest in human MCF7 cells assessed as subG1 accumulation at 5 uM incubated for 24 hrs by propidium iodide based flow cytometry (reference value: 0.6 to 3 %); type: functional
MCF7 [11] = experiment: Cell cycle arrest in human MCF7 cells assessed as subG1 accumulation at 10 uM incubated for 24 hrs by propidium iodide based flow cytometry (reference value: 0.6 to 3 %); type: functional
MCF7 [12] = experiment: Cell cycle arrest in human MCF7 cells assessed as G1 accumulation at 1 uM incubated for 24 hrs by propidium iodide based flow cytometry (reference value: 49.6 to 55.1 %); type: functional
MCF7 [13] = experiment: Cell cycle arrest in human MCF7 cells assessed as G1 accumulation at 5 uM incubated for 24 hrs by propidium iodide based flow cytometry (reference value: 49.6 to 55.1 %); type: functional
MCF7 [14] = experiment: Cell cycle arrest in human MCF7 cells assessed as G1 accumulation at 10 uM incubated for 24 hrs by propidium iodide based flow cytometry (reference value: 49.6 to 55.1 %); type: functional
MCF7 [15] = experiment: Cell cycle arrest in human MCF7 cells assessed as S phase accumulation at 1 uM incubated for 24 hrs by propidium iodide based flow cytometry (reference value: 17.3 to 28.5 %); type: functional
MCF7 [16] = experiment: Cell cycle arrest in human MCF7 cells assessed as S phase accumulation at 5 uM incubated for 24 hrs by propidium iodide based flow cytometry (reference value: 17.3 to 28.5 %); type: functional
MCF7 [17] = experiment: Cell cycle arrest in human MCF7 cells assessed as S phase accumulation at 10 uM incubated for 24 hrs by propidium iodide based flow cytometry (reference value: 17.3 to 28.5 %); type: functional
MCF7 [18] = experiment: Cell cycle arrest in human MCF7 cells assessed as G2/M phase accumulation at 1 uM incubated for 24 hrs by propidium iodide based flow cytometry (reference value: 17.2 to 26.8 %); type: functional
MCF7 [19] = experiment: Cell cycle arrest in human MCF7 cells assessed as G2/M phase accumulation at 5 uM incubated for 24 hrs by propidium iodide based flow cytometry (reference value: 17.2 to 26.8 %); type: functional
MCF7 [20] = experiment: Cell cycle arrest in human MCF7 cells assessed as G2/M phase accumulation at 10 uM incubated for 24 hrs by propidium iodide based flow cytometry (reference value: 17.2 to 26.8 %); type: functional
MCF7 [21] = experiment: Induction of apoptosis in human MCF7 cells assessed as viable cells at 1 uM incubated for 24 hrs by annexin V FITC and propidium iodide staining based flow cytometry (reference value: 76 to 95.9 %); type: functional; settings: MCF7, 24 h, read-out: Activity
MCF7 [22] = experiment: Induction of apoptosis in human MCF7 cells assessed as viable cells at 5 uM incubated for 24 hrs by annexin V FITC and propidium iodide staining based flow cytometry (reference value: 76 to 95.9 %); type: functional; settings: MCF7, 24 h, read-out: Activity
MCF7 [23] = experiment: Induction of apoptosis in human MCF7 cells assessed as viable cells at 10 uM incubated for 24 hrs by annexin V FITC and propidium iodide staining based flow cytometry (reference value: 76 to 95.9 %); type: functional; settings: MCF7, 24 h, read-out: Activity
MCF7 [24] = experiment: Induction of apoptosis in human MCF7 cells assessed as early apoptotic cells at 1 uM incubated for 24 hrs by annexin V FITC and propidium iodide staining based flow cytometry (reference value: 0 to 9 %); type: functional
MCF7 [25] = experiment: Induction of apoptosis in human MCF7 cells assessed as early apoptotic cells at 5 uM incubated for 24 hrs by annexin V FITC and propidium iodide staining based flow cytometry (reference value: 0 to 9 %); type: functional
MCF7 [26] = experiment: Induction of apoptosis in human MCF7 cells assessed as early apoptotic cells at 10 uM incubated for 24 hrs by annexin V FITC and propidium iodide staining based flow cytometry (reference value: 0 to 9 %); type: functional
MCF7 [27] = experiment: Induction of apoptosis in human MCF7 cells assessed as late apoptotic cells at 1 uM incubated for 24 hrs by annexin V FITC and propidium iodide staining based flow cytometry (reference value: 0 to 2.5 %); type: functional
MCF7 [28] = experiment: Induction of apoptosis in human MCF7 cells assessed as late apoptotic cells at 5 uM incubated for 24 hrs by annexin V FITC and propidium iodide staining based flow cytometry (reference value: 0 to 2.5 %); type: functional
MCF7 [29] = experiment: Induction of apoptosis in human MCF7 cells assessed as late apoptotic cells at 10 uM incubated for 24 hrs by annexin V FITC and propidium iodide staining based flow cytometry (reference value: 0 to 2.5 %); type: functional
MCF7 [30] = experiment: Induction of apoptosis in human MCF7 cells assessed as necrotic cells at 1 uM incubated for 24 hrs by annexin V FITC and propidium iodide staining based flow cytometry (reference value: 4.1 to […]); type: functional
MCF7 [31] = experiment: Induction of apoptosis in human MCF7 cells assessed as necrotic cells at 5 uM incubated for 24 hrs by annexin V FITC and propidium iodide staining based flow cytometry (reference value: 4.1 to […]); type: functional
MCF7 [32] = experiment: Induction of apoptosis in human MCF7 cells assessed as necrotic cells at 10 uM incubated for 24 hrs by annexin V FITC and propidium iodide staining based flow cytometry (reference value: 4.1 to […]); type: functional

Compound: CCC1SCC(=O)N1c1c(C#N)c2n(c1C(=O)Nc1ccc(Cl)cc1)CCC2 (stereo unspecified)
pIC50 (MCF7 [1]): 6.68 | pIC50 (A2780): 6.51 | pIC50 (HT-29): 6.70 | pIC50 (MRC5): 6.04 | selectivity ratio [2]: 3 to 15 | selectivity ratio [3]: 3 to 15 | pIC50 [4]: < 4.00 | inhibition (INH) (Rattus norvegicus [5]): 21.76% | inhibition (INH) (Rattus norvegicus [6]): 32.48%

Compound: CCC1SCC(=O)N1c1c(C#N)c2n(c1C(=O)Nc1ccccc1)CCCC2 (stereo unspecified)
pIC50 (MCF7 [1]): 6.08 | pIC50 (A2780): 5.37 | pIC50 (HT-29): 5.69 | pIC50 (MRC5): 4.95 | selectivity ratio [2]: 3 to 15 | pIC50 [4]: 4.18

Compound: CCC1SCC(=O)N1c1c(C#N)c2n(c1C(=O)Nc1ccc(C)cc1)CCC2 (stereo unspecified)
pIC50 (MCF7 [1]): 6.33 | pIC50 (A2780): 6.96 | pIC50 (HT-29): 6.92 | pIC50 (MRC5): 5.77 | selectivity ratio [2]: 3 to 15 | selectivity ratio [3]: 3 to 15 | pIC50 [4]: < 4.00

Compound: CS(=O)(=O)CCNCc1ccc(-c2ccc3ncnc(Nc4ccc(OCc5cccc(F)c5)c(Cl)c4)c3c2)o1 [LAPATINIB]
pIC50 (HT-29): 4.90 | pIC50 (MRC5): 4.86

More lines, main results first:

pIC50 (MCF7 [1]): 6.31 | pIC50 (A2780): 6.33 | pIC50 (HT-29): 4.84 | pIC50 [4]: 4.14
Compound: N#Cc1c(/N=C/c2ccc(O)cc2)c(C(=O)Nc2ccc(Br)cc2)n2c1CCC2
viability at 5 µM (MCF7 [7]): 69% | pIC50 (MRC5): 4.60 | selectivity ratio [2]: 2 to 52 | selectivity ratio [3]: 2 to 52 | selectivity ratio [8]: 2 to 52 | inhibition (INH) (Rattus norvegicus [5]): 28.15% | inhibition (INH) (Rattus norvegicus [6]): 44.51% | Activity (MCF7 [9]): 0.4% | Activity (MCF7 [10]): 0.4% | Activity (MCF7 [11]): 0.8% | Activity (MCF7 [12]): 31.7% | Activity (MCF7 [13]): 28.9% | Activity (MCF7 [14]): 27.9% | Activity (MCF7 [15]): 54.1% | Activity (MCF7 [16]): 49.7% | Activity (MCF7 [17]): 51.9% | Activity (MCF7 [18]): 14.2% | Activity (MCF7 [19]): 22% | Activity (MCF7 [20]): 19.8% | viability at 1 µM (MCF7 [21]): 65.7% | viability at 5 µM (MCF7 [22]): 66.3% | viability at 10 µM (MCF7 [23]): 69.2% | Activity (MCF7 [24]): 10.2% | Activity (MCF7 [25]): 8.6% | Activity (MCF7 [26]): 5% | Activity (MCF7 [27]): 9.8% | Activity (MCF7 [28]): 7.4% | Activity (MCF7 [29]): 5.2% | Activity (MCF7 [30]): 14.3% | Activity (MCF7 [31]): 17.8% | Activity (MCF7 [32]): 20.6%

pIC50 (MCF7 [1]): 6.13 | pIC50 (A2780): 6.24 | pIC50 (HT-29): 5.99 | pIC50 [4]: 4.81
Compound: CC/C=N/c1c(C#N)c2n(c1C(=O)Nc1ccc(Cl)cc1)CCC2
pIC50 (MRC5): 6.77 | inhibition (INH) (Rattus norvegicus [5]): 19.17% | inhibition (INH) (Rattus norvegicus [6]): 24.06%

pIC50 (MCF7 [1]): 6.08 | pIC50 (A2780): 5.41 | pIC50 (HT-29): 6.21 | pIC50 [4]: 4.56
Compound: CC/C=N/c1c(C#N)c2n(c1C(=O)Nc1ccc(C)cc1)CCC2
pIC50 (MRC5): 6.25
